The values below come from ChEMBL document CHEMBL1275448, “Identification of a novel multidrug efflux pump of Mycobacterium tuberculosis” (2008).

In brackets after ≈: the same amount, converted by molar mass.

Assay [1] has as its system Mycobacterium tuberculosis. In words: Antimicrobial activity against wild-type Mycobacterium bovis BCG by microplate Alamar blue assay. The assay is classed as functional. As to conditions: variant bovis BCG. Summed up:
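Whole-cell M. bovis BCG (Institut Pasteur) MABA; mutants carried IS1096::Km insertions. Growth was in Middlebrook 7H9 with 0.2% glycerol, 0.05% Tween 80 and 10% OADC. Final drug ranges: ampicillin 62.5–2,000 μg/ml, vancomycin 1.25–40 μg/ml, streptomycin 0.25–8 μg/ml, chloramphenicol 4–128 μg/ml, tetracycline 0.5–16 μg/ml. MIC was the lowest concentration cutting viability ≥90%, read by fluorescence (ex 530/em 590 nm, room temperature).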
(In general: The colour change of resazurin is a common sign of viable cells or microbes.)

The test system of assay [2] is Mycobacterium tuberculosis. In words: Resistance factor, ratio of MIC for Mycobacterium bovis BCG ML1034 to MIC for wild-type Mycobacterium bovis BCG. It counts as functional, variant bovis BCG. Summed up: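 Resistance factor is the MABA MIC for BCG mutant ML1034 divided by the MIC for wild-type BCG. Both MICs were taken as ≥90% viability reduction, read by fluorescence (ex 530/em 590 nm).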

Turning to `CN[C@@H]1[C@H](O[C@H]2[C@H](O[C@H]3[C@H](O)[C@@H](O)[C@H](N=C(N)N)[C@@H](O)[C@@H]3N=C(N)N)O[C@@H](C)[C@]2(O)C=O)O[C@@H](CO)[C@H](O)[C@H]1O` [STREPTOMYCIN], the lowest concentration to inhibit growth in assay [1] (MIC) was 0.5 µg/mL (≈ 0.86 µM). Besides, the Ratio in assay [2] turned out to be 32.
For `CN[C@H](CC(C)C)C(=O)N[C@H]1C(=O)N[C@@H](CC(N)=O)C(=O)N[C@H]2C(=O)N[C@H]3C(=O)N[C@H](C(=O)N[C@H](C(=O)O)c4cc(O)cc(O)c4-c4cc3ccc4O)[C@H](O)c3ccc(c(Cl)c3)Oc3cc2cc(c3O[C@@H]2O[C@H](CO)[C@@H](O)[C@H](O)[C@H]2O[C@H]2C[C@](C)(N)[C@H](O)[C@H](C)O2)Oc2ccc(cc2Cl)[C@H]1O` [VANCOMYCIN], in that order: 5 µg/mL (≈ 3.45 µM) and 4.
Take `CC1(C)S[C@@H]2[C@H](NC(=O)[C@H](N)c3ccccc3)C(=O)N2[C@H]1C(=O)O` [AMPICILLIN]: the MIC in assay [1] was found to be 62.5 µg/mL (≈ 179 µM). In addition, the Ratio in assay [2] is on record as 32.
`O=C(N[C@H](CO)[C@H](O)c1ccc([N+](=O)[O-])cc1)C(Cl)Cl` [CHLORAMPHENICOL]: the MIC in assay [1] is 8 µg/mL (≈ 24.8 µM). Also, the Ratio in assay [2] is listed as 64.
In turn, `CN(C)[C@@H]1C(O)=C(C(N)=O)C(=O)[C@@]2(O)C(O)=C3C(=O)c4c(O)cccc4[C@@](C)(O)[C@H]3C[C@@H]12` [TETRACYCLINE] yielded an MIC in assay [1] of 2 µg/mL (≈ 4.5 µM). In assay [2], the Ratio is given as greater than 8.

Usually MIC stands for the smallest concentration in the dilution series that meets the test's criterion for growth inhibition. Read a low MIC as a more susceptible organism.
